Key:
[1] = folding enthalpy; higher = less favourable; fluorescence melt of hairpins on a sequencing array, two-state fit; conditions: sodium 0.088 M
Summary of the method: (§1)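 Cy3 fluorescence of library hairpins on a sequenced MiSeq flow cell, with annealed Cy3 and quencher oligos, was imaged in 50 mM Na-HEPES pH 8.0, 25 mM NaCl in 2.5 °C steps up to 60 °C. Signals were normalised to pre-quench Cy3 and to control variants. Melting temperature and folding enthalpy came from bootstrapped two-state fits, inverse-variance combined over four replicates. Fitted temperatures were raised by 9.35 °C to match UV melts.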

[2] = melting temperature; fluorescence melt of hairpins on a sequencing array, two-state fit, raised by 9.35 °C to match UV melts; conditions: sodium 0.088 M
Summary of the method: as §1

Row | Sequence | folding enthalpy [1] [kcal/mol] | Tm [2] [°C]
1 | GCGCTTACGAAAGTACGC (((..(((....)))))) | -21.4 | 46.2
2 | GCGCTTGCGAAAGCACGC (((..(((....)))))) | -15.9 | 55.2
3 | GCGGAACGAAAGTTCGC (((.(((....)))))) | -24.4 | 58.9
4 | GCGGAATCCCGC ((((....)))) | -22.1 | 53.9
5 | GCGGAATCGAAAGATCGC (((..(((....)))))) | -25.8 | 45.5
6 | GCGGACACGAAAGTGCGC (((..(((....)))))) | -26.1 | 55.6
7 | GCGGACCACCGC ((((....)))) | -24.2 | 59.9
8 | GCGGACGAAAGTCAACGC ((((((....)))..))) | -42 | 54.3
9 | GCGGACGAAAGTCTCGC ((((((....))).))) | -18.9 | 55.2
10 | GCGGACGAAAGTCTTCGC ((((((....)))..))) | -23.4 | 45.9
11 | GCGGACGCCGC ((((...)))) | -19.1 | 58.3
12 | GCGGACGGAAACATCCGC (((((.(....).))))) | -39.2 | 52.9
13 | GCGGACGGAAACGTCTGC ((.((((....)))).)) | -36.3 | 65.9
14 | GCGGACTACCGC ((((....)))) | -27.9 | 54
15 | GCGGAGAAATCCGC (((((....))))) | -29.1 | 61.8
16 | GCGGAGCGAAAGCACTGC ((.(.((....)).).)) | -12.7 | 50
17 | GCGGAGCGAAAGCATCGC (((..((....))..))) | -15.7 | 55.7
18 | GCGGAGGACCGC ((((....)))) | -19.5 | 52.4
19 | GCGGAGGCCGC ((((...)))) | -18 | 58.9
20 | GCGGATCACCGC ((((....)))) | -25.8 | 59
21 | GCGGATCGAAAGATACGC (((.(((....))).))) | -40.3 | 68.7
22 | GCGGATCGAAAGATGCGC (((.(((....))).))) | -38.6 | 66.3
23 | GCGGATGCGAAAGCACGC (((..(((....)))))) | -15.8 | 56.6
24 | GCGGATGGAAACATCCAC (.(((((....))))).) | -14.7 | 45.3
25 | GCGGATGGAAACATCTGC ((.((((....)))).)) | -47.5 | 54.4

Row | Sequence | folding enthalpy [1] [kcal/mol] | Tm [2] [°C]
26 | GCGGCAGGAAACCGCCGC (((((.(....).))))) | -30.6 | 69.3
27 | GCGGCAGTCCGC ((((....)))) | -23.7 | 59.7
28 | GCGGCCACCCGC ((((....)))) | -19.8 | 59.5
29 | GCGGCCGAAAGGCACCGC ((((((....)))..))) | -16.8 | 56
30 | GCGGCCGAAAGGCGACGC ((((((....)))..))) | -17.2 | 65.9
31 | GCGGCCGAAAGGCGCCGC ((((((....)))..))) | -14.9 | 62.8
32 | GCGGCCGACCGC ((((....)))) | -26.7 | 57.6
33 | GCGGCCGGAAACAGCCGC (((((.(....).))))) | -22.9 | 64.8
34 | GCGGCGAACCGC ((((....)))) | -18.9 | 56.9
35 | GCGGCGACCGC ((((...)))) | -16 | 55.8
36 | GCGGCGCGAAAGCCACGC (((..((....))..))) | -20.8 | 61.7
37 | GCGGCGCGAAAGCTTCGC (((..((....))..))) | -16.8 | 54.1
38 | GCGGCGCTCCGC ((((....)))) | -14.3 | 63.4
39 | GCGGCGGGAAACCACCGC ((((.((....)).)))) | -41.7 | 60.3
40 | GCGGCGTCCGC ((((...)))) | -14.7 | 59.9
41 | GCGGCTACCCGC ((((....)))) | -22.2 | 55.7
42 | GCGGCTACGAAAGTACGC (((..(((....)))))) | -21.6 | 47.6
43 | GCGGCTGCCCGC ((((....)))) | -19.4 | 55
44 | GCGGCTGGAAACAGCCAC (.(((((....))))).) | -11.8 | 51.8
45 | GCGGCTGGAAACAGTCGC (((.(((....))).))) | -47.4 | 67.3
46 | GCGGGAGCCCGC ((((....)))) | -20 | 56
47 | GCGGGAGCGAAAGCTCGC (((..(((....)))))) | -10.9 | 55.8
48 | GCGGGCGAAAGCCCCCGC ((((((....)))..))) | -11.2 | 52.1
49 | GCGGGCGAAAGCCTCCGC ((((((....)))..))) | -25.8 | 53.3
50 | GCGGGCGCGAAAGCGCGC (((..(((....)))))) | -7.24 | 63

Row | Sequence | folding enthalpy [1] [kcal/mol] | Tm [2] [°C]
51 | GCGGGGCGAAAGCATCGC (((..((....))..))) | -33.1 | 65.2
52 | GCGGGGCGAAAGCCATGC ((..(((....)))..)) | -27.7 | 62.4
53 | GCGGGGCGAAAGCCGGGC ((..(((....)))..)) | -14.8 | 56
54 | GCGGGGCGAAAGCGCTGC ((.(.((....)).).)) | -35.9 | 66.4
55 | GCGGGGTCCCGC ((((....)))) | -29.3 | 65.1
56 | GCGGGTACCCGC ((((....)))) | -34.1 | 67.7
57 | GCGGGTACGAAAGTACGC (((..(((....)))))) | -13.8 | 51.5
58 | GCGGGTAGCCGC ((((....)))) | -24.2 | 64
59 | GCGGGTCCCCGC ((((....)))) | -23.5 | 66.8
60 | GCGGGTCTCCGC ((((....)))) | -22.9 | 67.7
61 | GCGGGTTCCCGC ((((....)))) | -23.3 | 67.3
62 | GCGGGTTGCCGC ((((....)))) | -19.8 | 57.2
63 | GCGGTAAACCGC ((((....)))) | -26.2 | 56
64 | GCGGTAACGAAAGTTCGC (((..(((....)))))) | -26.7 | 47.4
65 | GCGGTAGACCGC ((((....)))) | -25.7 | 60.8
66 | GCGGTAGGAAACTACCAC (.(((((....))))).) | -15.6 | 44.1
67 | GCGGTATCCCGC ((((....)))) | -30.5 | 53.5
68 | GCGGTCCCCGC ((((...)))) | -18 | 67.5
69 | GCGGTCCGCCGC ((((....)))) | -19.7 | 63.6
70 | GCGGTCGAAAGACACCGC ((((((....)))..))) | -24.4 | 53.3
71 | GCGGTCGAAAGACAGCGC ((((((....)))..))) | -27.7 | 69.2
72 | GCGGTCGAAAGACTACGC ((((((....)))..))) | -25.1 | 54.3
73 | GCGGTCGCCCGC ((((....)))) | -18.6 | 56.7
74 | GCGGTCGGAAACGATCGC (((.(((....))).))) | -34.8 | 67.3
75 | GCGGTCTTCCGC ((((....)))) | -23.6 | 59.1

Row | Sequence | folding enthalpy [1] [kcal/mol] | Tm [2] [°C]
76 | GCGGTGCCCCGC ((((....)))) | -18.8 | 54.3
77 | GCGGTGCGAAAGCAGTGC ((..(((....)))..)) | -23.5 | 63.6
78 | GCGGTGCGAAAGCATAGC ((..(((....)))..)) | -25.4 | 63.4
79 | GCGGTGCGAAAGCCCGGC ((.(.((....)).).)) | -12.4 | 61.7
80 | GCGGTGCGAAAGCGCAGC ((.(.((....)).).)) | -23.4 | 64.1
81 | GCGGTGGGAAACTGCCGC ((((..(....)..)))) | -41.6 | 56.6
82 | GCGGTGTCCGC ((((...)))) | -23 | 58.2
83 | GCGGTTACCGC ((((...)))) | -28.8 | 59.2
84 | GCGGTTATCCGC ((((....)))) | -30 | 59
85 | GCGGTTCGAAAGAAACGC (((.(((....))).))) | -33.7 | 69.1
86 | GCGGTTCGAAAGAACGC (((.(((....)))))) | -26.8 | 61.2
87 | GCGGTTGACCGC ((((....)))) | -24.7 | 63.9
88 | GCGGTTGCCGC ((((...)))) | -21.2 | 56.6
89 | GCGTAAAAACGC ((((....)))) | -19.9 | 46.4
90 | GCGTAACGAAAGTTTCGC (((.(((....))).))) | -41.3 | 57
91 | GCGTAAGGAAACTTACAC (.(((((....))))).) | -18.4 | 33.4
92 | GCGTAAGGAAACTTACGC (((((((....))))))) | -44.5 | 63.4
93 | GCGTAAGGACGC ((((....)))) | -19.7 | 49.3
94 | GCGTAAGTACGC ((((....)))) | -23.9 | 52.9
95 | GCGTACATACGC ((((....)))) | -24 | 52.1
96 | GCGTACCAACGC ((((....)))) | -21 | 53.6
97 | GCGTACGACGC ((((...)))) | -23.8 | 53.3
98 | GCGTACTAACGC ((((....)))) | -27.2 | 53

— the array DNA melting data of Ke et al. (doi:10.1101/2024.01.08.574731)
